From ChEMBL document CHEMBL5303300, “EUbOPEN Chemogenomics Library - Multiplex” (2023)
Values joined by “and” are separate entries in the source; they are usually repeats but may differ in a detail not shown here. Equal entries are not always repeated.

Tested on: Fibroblast
Experiment: Multiplex assay against human fibroblast
Type: toxicity, cell-based
Details: number of replicates 2
How it was run: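 Compound was added to live cells that had been stained at seeding with Hoechst33342, BioTracker Green Microtubule Cytoskeleton Dye, MitoTracker Red and Annexin V Alexa Fluor 680, and imaging followed on a CQ1 microscope at 37°C and 5% CO2. CellPathfinder machine-learning gating divided cells into Hoechst high-intensity objects or normal cells, normal cells into healthy, pyknosed or fragmented nuclei, and pyknosed cells into mitotic or apoptotic. Tubulin, mitochondrial-mass and membrane-permeability phenotypes are per cents of healthy-nucleus cells.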

[1] = 12 h, 1 µM, compound concentration 1 uM
[2] = 12 h, 10 µM, compound concentration 10 uM
[3] = 24 h, 1 µM, compound concentration 1 uM
[4] = 24 h, 10 µM, compound concentration 10 uM
[5] = 48 h, 1 µM, compound concentration 1 uM
[6] = 48 h, 10 µM, compound concentration 10 uM

`NCC1CCC(CNc2nc(NCc3ccccc3OC(F)(F)F)ncc2[N+](=O)[O-])CC1` (stereo not given) was tested. Which “Population Apoptotic (%)” value [1] did it give?
Its value is 46% and 42%.

And the “Population Fragmented Nuclei (%)” value [1]?
Its value is 9%.

And the “Population Healthy Nuclei (%)” value [1]?
The value was 68% and 62%.

What about the “Population Hoechst High Intensity Objects (%)” value [1] of the same compound?
Its value is 0%.

What about the “Population Membrane Permeable-Phenotype (%)” value [1] of the same compound?
The value was 7% and 9%.

What about the “Population Mitochondria Different-Phenotype (%)” value [1] of the same compound?
The value was 1% and 2%.

And the “Population Mitotic Cells (%)” value [1]?
The value was 53% and 57%.

What about the “Population Normal (%)” value [1] of the same compound?
Its value is 100% and 99%.

And the “Population Pyknosed Nuclei (%)” value [1]?
The value was 21% and 27%.

And the “Population Tubulin-Different-Phenotype (%)” value [1]?
Its value is 60% and 45%.

What about the “Total Cell Count” value [1] of the same compound?
Its value is 205 and 224.

What about the “Population Apoptotic (%)” value [2] of the same compound?
The value was 34% and 27%.

What about the “Population Fragmented Nuclei (%)” value [2] of the same compound?
The value was 14% and 23%.

And the “Population Healthy Nuclei (%)” value [2]?
The value was 54% and 60%.

What about the “Population Hoechst High Intensity Objects (%)” value [2] of the same compound?
Its value is 0%.

What about the “Population Membrane Permeable-Phenotype (%)” value [2] of the same compound?
Its value is 6% and 9%.

What about the “Population Mitochondria Different-Phenotype (%)” value [2] of the same compound?
The value was 28% and 18%.

And the “Population Mitotic Cells (%)” value [2]?
The value was 65% and 72%.

What about the “Population Normal (%)” value [2] of the same compound?
The value was 100%.

What about the “Population Pyknosed Nuclei (%)” value [2] of the same compound?
The value was 31% and 16%.

What about the “Population Tubulin-Different-Phenotype (%)” value [2] of the same compound?
Its value is 84% and 87%.

And the “Total Cell Count” value [2]?
Its value is 135 and 286.

And the “Population Apoptotic (%)” value [3]?
Its value is 64% and 60%.

And the “Population Fragmented Nuclei (%)” value [3]?
Its value is 10% and 15%.

And the “Population Healthy Nuclei (%)” value [3]?
Its value is 67% and 62%.

And the “Population Hoechst High Intensity Objects (%)” value [3]?
The value was 0% and 1%.

What about the “Population Membrane Permeable-Phenotype (%)” value [3] of the same compound?
The value was 0% and 1%.

And the “Population Mitochondria Different-Phenotype (%)” value [3]?
The value was 8%.

And the “Population Mitotic Cells (%)” value [3]?
Its value is 35% and 40%.

And the “Population Normal (%)” value [3]?
Its value is 100% and 98%.

What about the “Population Pyknosed Nuclei (%)” value [3] of the same compound?
The value was 22% and 21%.

What about the “Population Tubulin-Different-Phenotype (%)” value [3] of the same compound?
Its value is 50% and 37%.

And the “Total Cell Count” value [3]?
Its value is 202 and 217.

What about the “Population Apoptotic (%)” value [4] of the same compound?
Its value is 81% and 62%.

What about the “Population Fragmented Nuclei (%)” value [4] of the same compound?
The value was 21% and 22%.

And the “Population Healthy Nuclei (%)” value [4]?
The value was 58% and 67%.

What about the “Population Hoechst High Intensity Objects (%)” value [4] of the same compound?
The value was 0%.

What about the “Population Membrane Permeable-Phenotype (%)” value [4] of the same compound?
Its value is 5% and 3%.

What about the “Population Mitochondria Different-Phenotype (%)” value [4] of the same compound?
The value was 54% and 59%.

And the “Population Mitotic Cells (%)” value [4]?
The value was 18% and 37%.

What about the “Population Normal (%)” value [4] of the same compound?
Its value is 100%.

What about the “Population Pyknosed Nuclei (%)” value [4] of the same compound?
The value was 20% and 9%.

And the “Population Tubulin-Different-Phenotype (%)” value [4]?
Its value is 93%.

And the “Total Cell Count” value [4]?
Its value is 132 and 274.

And the “Population Apoptotic (%)” value [5]?
The value was 70% and 72%.

And the “Population Fragmented Nuclei (%)” value [5]?
Its value is 10% and 13%.

What about the “Population Healthy Nuclei (%)” value [5] of the same compound?
Its value is 72% and 65%.

What about the “Population Hoechst High Intensity Objects (%)” value [5] of the same compound?
Its value is 0%.

What about the “Population Membrane Permeable-Phenotype (%)” value [5] of the same compound?
Its value is 4% and 3%.

What about the “Population Mitochondria Different-Phenotype (%)” value [5] of the same compound?
The value was 2% and 4%.

And the “Population Mitotic Cells (%)” value [5]?
Its value is 29% and 27%.

And the “Population Normal (%)” value [5]?
The value was 100%.

What about the “Population Pyknosed Nuclei (%)” value [5] of the same compound?
The value was 16% and 20%.

And the “Population Tubulin-Different-Phenotype (%)” value [5]?
Its value is 38% and 35%.

What about the “Total Cell Count” value [5] of the same compound?
Its value is 210 and 217.

What about the “Population Apoptotic (%)” value [6] of the same compound?
The value was 90% and 66%.

What about the “Population Fragmented Nuclei (%)” value [6] of the same compound?
The value was 28% and 36%.

What about the “Population Healthy Nuclei (%)” value [6] of the same compound?
Its value is 65% and 58%.

And the “Population Hoechst High Intensity Objects (%)” value [6]?
Its value is 1% and 0%.

And the “Population Membrane Permeable-Phenotype (%)” value [6]?
Its value is 0% and 4%.

What about the “Population Mitochondria Different-Phenotype (%)” value [6] of the same compound?
Its value is 34% and 30%.

And the “Population Normal (%)” value [6]?
Its value is 98% and 99%.

And the “Population Pyknosed Nuclei (%)” value [6]?
The value was 6% and 4%.

What about the “Population Tubulin-Different-Phenotype (%)” value [6] of the same compound?
Its value is 92% and 91%.

What about the “Total Cell Count” value [6] of the same compound?
Its value is 160 and 339.
